The values below come from ChEMBL document CHEMBL1156948, “Statistical molecular design of a focused salicylidene acylhydrazide library and multivariate QSAR of inhibition of type III secretion in the Gram-negative bacterium Yersinia” (Bioorg Med Chem, 2010).

Activity calls are given as the source filed them. How the calls were made is not given here.

In test [1] the test system is Yersinia pseudotuberculosis YPIII. As to the kind of experiment: Inhibition of T3S in Yersinia pseudotuberculosis YPIII expressing yopE-luxAB at 100 uM after 3 hrs by luciferase reporter gene assay. In short, it runs like this: (§1)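 Strain YPIII pIB102 (yopE-luxAB) grown overnight at room temperature in BHI with 5 mM EGTA and 20 mM MgCl2 (calcium depletion), adjusted to OD600 0.088–0.095. Compound added from DMSO at 1.56–200 µM final (eight concentrations). Shaken 1 h at room temperature, then 2 h at 37 °C. Decanal added and light emission read immediately. Triplicates, repeated at least three times.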

Test [2] concerns Escherichia coli. The test can be described thus: Antibacterial activity against Escherichia coli DH5[alpha] at 100 uM after 23 hrs by broth dilution assay. It counts as functional, organism-based. In outline: (§2)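 Overnight LB culture of E. coli DH5α grown at 37 °C, diluted to OD600 0.1 in LB with 2.5 mM CaCl2; compound added from DMSO stock to final 50 or 100 µM. Incubated at 37 °C with absorbance at 595 nm followed over 23 h.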

Test [3] deals with Yersinia pseudotuberculosis YPIII. As to the kind of experiment: Inhibition of T3S in Yersinia pseudotuberculosis YPIII expressing yopE-luxAB at 25 uM after 3 hrs by luciferase reporter gene assay. In short, it runs like this: as §1
The test system is the same in test [4]. The test can be described thus: Inhibition of T3S in Yersinia pseudotuberculosis YPIII expressing yopE-luxAB at 12.5 uM after 3 hrs by luciferase reporter gene assay. In short, it runs like this: as §1
For test [5] the test system is unchanged. As to the kind of experiment: Inhibition of T3S in Yersinia pseudotuberculosis YPIII expressing yopE-luxAB at 6.25 uM after 3 hrs by luciferase reporter gene assay. In outline:
as §1

For test [6] the test system is unchanged. The test can be described thus: Inhibition of T3S in Yersinia pseudotuberculosis YPIII expressing yopE-luxAB at 200 uM after 3 hrs by luciferase reporter gene assay. In outline:
as §1

Test [7] concerns Yersinia pseudotuberculosis. The test can be described thus: Antibacterial activity against Yersinia pseudotuberculosis expressing pIB102 at 100 uM after 23 hrs by broth dilution assay. It counts as functional, organism-based. In short, it runs like this:
(§3)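 Wild-type pIB102 grown overnight in LB at room temperature, diluted to OD600 = 0.1 in LB with 2.5 mM CaCl2. Compound added from DMSO stock to final 50 and 100 µM. Incubated at 37 °C with absorbance at 595 nm read over 23 h.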

In test [8] the test system is Yersinia pseudotuberculosis YPIII. The test can be described thus: Inhibition of T3S in Yersinia pseudotuberculosis YPIII expressing yopE-luxAB at 3.13 uM after 3 hrs by luciferase reporter gene assay. In short, it runs like this:
as §1

For test [9] the test system is unchanged. As to the kind of experiment: Inhibition of T3S in Yersinia pseudotuberculosis YPIII expressing yopE-luxAB at 50 uM after 3 hrs by luciferase reporter gene assay. In outline:
as §1

Test [10] concerns Yersinia pseudotuberculosis. As to the kind of experiment: Antibacterial activity against Yersinia pseudotuberculosis expressing pIB102 at 50 uM after 23 hrs by broth dilution assay. It is filed as functional, organism-based. In short, it runs like this:
as §3

Test [11] deals with Escherichia coli. The test can be described thus: Antibacterial activity against Escherichia coli DH5[alpha] at 50 uM after 23 hrs by broth dilution assay. It counts as functional, organism-based. In outline:
as §2

Test [12] has as its system Yersinia pseudotuberculosis YPIII. The test can be described thus: Inhibition of T3S in Yersinia pseudotuberculosis YPIII expressing yopE-luxAB at 1.56 uM after 3 hrs by luciferase reporter gene assay. In short, it runs like this: as §1

For `COc1ccc(/C=N/NC(=O)C(N)=O)c(O)c1`, the inhibition in [1] was 94%; in test [3] it was 13%; in [4] it was 8%; in test [5], 4%; in [6] it was 97%; in [8] it was -6%. The inhibition in [9] worked out at 73%. Moreover, the outcome (in the test with Escherichia coli [2]; in [7]; in test [10]; in the test with Escherichia coli [11]) was inactive.

With `CCN(CC)c1ccc(/C=N/NC(=O)COc2ccc(F)cc2)c(O)c1`, the inhibition in [1] was found to be 58%; in [3], 35%; in [4], 23%; in test [5] it was 17%; in [6] it was 50%; in test [8], 11%. Besides, the inhibition in test [9] amounted to 54%. Moreover, the outcome (in the test with Escherichia coli [2]; in test [7]; in test [10]; in the test with Escherichia coli [11]) was inactive.

As to `O=C(COc1ccc(F)cc1)N/N=C/c1cc(I)cc(I)c1O`, the inhibition worked out at 36% in test [1]; 21% in [3]; 18% in [4]; 15% in [5]; 44% in test [6]; 0% in [8]. Also, in [9], the inhibition worked out at 30%. Further, the outcome (in the test on Escherichia coli [2]; in test [7]; in test [10]; in the test with Escherichia coli [11]) was inactive.

In the case of `O=C(CC12CC3CC(CC(C3)C1)C2)N/N=C/c1cc([N+](=O)[O-])cc([N+](=O)[O-])c1O`, the inhibition was 20% in [1]; 6% in [3]; 10% in test [4]; 1% in test [5]; 13% in [6]; -5% in test [8]. Moreover, the inhibition in test [9] came to 18%. Further, the outcome (in the test on Escherichia coli [2]; in test [7]; in test [10]; in the test on Escherichia coli [11]) was inactive.

As to `COc1cc([N+](=O)[O-])cc(/C=N/NC(=O)c2ccncc2)c1O`, the inhibition was 42% in [1]; 28% in [3]; 21% in test [4]; 16% in [5]; 51% in test [6]; 8% in test [8]. Besides, the inhibition in [9] is 35%. For the same molecule, the result (with Escherichia coli [2]; in [7]; in [10]; with Escherichia coli [11]) was inactive.

For `COc1cc(Br)cc(/C=N/NC(=O)C(N)=O)c1O`, the inhibition is 47% in test [1]; 10% in test [3]; 8% in test [4]; 1% in test [5]; 78% in test [6]; -4% in test [8]. The inhibition in test [9] was 9%. Also, the result (in the test with Escherichia coli [2]; in test [7]; in [10]; with Escherichia coli [11]) was inactive.

As to `COc1ccc(C(=O)N/N=C/c2cc(F)cc(Cl)c2O)cc1OC`, the inhibition in [1] was 56%; in [12] it was -10%; in test [3] it was 10%; in [4] it was 0%; in test [5], 6%; in [6] it was 64%. Besides, in test [9], the inhibition came to 38%. In addition, the outcome (in the test with Escherichia coli [2]; in test [7]; in [10]; with Escherichia coli [11]) was inactive.

Turning to `COc1ccc(Br)c(C(=O)N/N=C/c2ccc(Cl)cc2O)c1`, the inhibition in test [1] turned out to be 49%; in [3], 31%; in test [4], 25%; in [5], 10%; in [6], 58%; in [8] it was 14%. For the same molecule, in test [9], the inhibition was 36%. The outcome (in the test with Escherichia coli [2]; in test [7]; in test [10]; with Escherichia coli [11]) was inactive.

With `O=C(CCc1ccc(O)cc1)N/N=C/c1c(O)cc(O)cc1O`, the inhibition in [1] was determined as 36%; in test [3], 25%; in [4], 23%; in test [5], 20%; in test [6] it was 46%; in [8] it was 18%. Besides, the inhibition in test [9] is 29%. In addition, the outcome (with Escherichia coli [2]; in test [7]; in [10]; in the test on Escherichia coli [11]) was inactive.

On to `COc1cc(/C=N/NC(=O)COc2ccc([N+](=O)[O-])cc2)c(O)c(OC)c1`, for which the inhibition is 14% in [1]; 18% in [3]; 14% in test [4]; 13% in test [5]; -2% in test [6]; -1% in test [8]. In [9], the inhibition came to 16%. Also, the outcome (in the test on Escherichia coli [2]; in test [7]; in test [10]; in the test on Escherichia coli [11]) was inactive.

For the molecule `COc1ccc(C(=O)N/N=C/c2cc(I)cc(I)c2O)cc1OC`, the inhibition in test [1] worked out at 33%; in test [3], 30%; in test [4] it was 23%; in test [5], 19%; in test [6], 40%; in test [8], 4%. The inhibition in [9] was 24%. The outcome (in the test with Escherichia coli [2]; in test [7]; in [10]; in the test on Escherichia coli [11]) was inactive.

On to `COc1cccc(C(=O)N/N=C/c2cc(C(C)(C)C)cc(C(C)(C)C)c2O)c1`, for which the inhibition in test [1] amounted to 21%; in test [3], 14%; in test [4], 13%; in [5] it was 7%; in [6], 11%; in test [8], 4%. In [9], the inhibition stood at 23%. The result (with Escherichia coli [2]; in test [7]; in test [10]; with Escherichia coli [11]) was inactive.

In the case of `Cc1nnsc1C(=O)N/N=C/c1cc(F)cc(Cl)c1O`, the result with Escherichia coli [2] and in the test with Escherichia coli [11] was inactive.

Regarding `COc1cccc(/C=N/NC(=O)c2cc(OC)c(OC)c(OC)c2)c1O`, the inhibition in test [1] was found to be 65%; in test [3] it was 20%; in [4], 15%; in test [5] it was 17%; in test [6] it was 68%; in test [8], 14%. In addition, the inhibition in [9] was determined as 43%. For the same molecule, the outcome (with Escherichia coli [2]; in [7]; in test [10]; with Escherichia coli [11]) was inactive.

On to `O=C(N/N=C/c1cc([N+](=O)[O-])cc([N+](=O)[O-])c1O)c1ccc(Br)cc1`, for which the inhibition in test [1] was 22%; in test [3] it was 19%; in test [4], 12%; in [5] it was 9%; in [6], 18%; in [8], -6%. Also, in test [9], the inhibition amounted to 22%. Further, the result (with Escherichia coli [2]; in [7]; in test [10]; with Escherichia coli [11]) was inactive.

As to `CC(C)(C)c1cc(/C=N/NC(=O)COc2ccc([N+](=O)[O-])cc2)c(O)c(C(C)(C)C)c1`, the inhibition in test [1] is 18%; in test [3], 12%; in [4], 14%; in [5], 7%; in test [6], 4%; in [8] it was -2%. Further, the inhibition in test [9] was 18%. Further, the result (in the test on Escherichia coli [2]; in test [7]; in test [10]; in the test with Escherichia coli [11]) was inactive.
